For 7 molecules, Decrease results are on record in ChEMBL document CHEMBL1133122, “Hypocholesterolemic and hypolipidemic activity of some novel morpholine derivatives with antioxidant activity” (J Med Chem, 2000).

Holding throughout (assay type): functional
The subject of assay [1] is Rattus norvegicus. The assay is described as follows: Percent decrease in Total Triglycerides was determined after intraperitoneal uM/kg. The gist of the method: (§1)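 Hyperlipidemia induced in male Fischer-344 rats (230-280 g) by Triton WR 1339 in aqueous solution, 200 mg/kg ip. 1 h later the compound (28 or 56 µmol/kg, in saline) or saline alone was given ip; at 56 µmol/kg, dosing was twice in 24 h. After 24 h, aortic blood was drawn for plasma total cholesterol, LDL and triglycerides, expressed as % decrease. 4-6 rats per group; Student's t-test.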

The test system of assay [2] is Rattus norvegicus. The assay is described as follows: Percent decrease in Total cholesterol was determined after intraperitoneal uM/kg. The method, boiled down: as §1
The test system of assay [3] is Rattus norvegicus. The assay is described as follows: Percent decrease in Total Low density lipoproteins was determined after intraperitoneal uM/kg; Not significant. The method, boiled down:
as §1

In assay [4] the test system is Rattus norvegicus. The assay is described as follows: Percent decrease in Total cholesterol was determined after intraperitoneal administration of a dose of 56 uM/kg. The method, boiled down: as §1
Assay [5] concerns Rattus norvegicus. The assay is described as follows: Percent decrease in Total Low density lipoproteins was determined after intraperitoneal administration of a dose of 56 uM/kg. The method, boiled down:
as §1

The test system of assay [6] is Rattus norvegicus. The assay can be described thus: Percent decrease in Total Triglycerides was determined after intraperitoneal administration of a dose of 56 uM/kg. The gist of the method: as §1
For assay [7], the system named is Rattus norvegicus. The assay is described as follows: Percent decrease in Total Low density lipoproteins was determined after intraperitoneal administration of a dose of 56 umol/kg. The gist of the method:
as §1

Assay [8] deals with Rattus norvegicus. The assay can be described thus: Percent decrease in Total Low density lipoproteins was determined after intraperitoneal uM/kg. The gist of the method: as §1

For `CCCOC1(c2ccc(-c3ccccc3)cc2)CN2CCCCC2CO1.Cl` (stereo unspecified), the Decrease is 34% in the assay with Rattus norvegicus [1], 36% with Rattus norvegicus [2] and 17% with Rattus norvegicus [3].
For `CCOC1(c2ccc(-c3ccccc3)cc2)CN(C)CCO1.Cl` (stereo unspecified), the Decrease amounted to 30% in the assay with Rattus norvegicus [4], 22% with Rattus norvegicus [5] and 39% in the assay on Rattus norvegicus [6].
For the molecule `CCCOC1(c2ccc(-c3ccccc3)cc2)CN(C)C2CCCCC2O1.Cl` (stereo unspecified), the Decrease is 28% in the assay with Rattus norvegicus [7], 41% with Rattus norvegicus [1] and 50% in the assay on Rattus norvegicus [2].
`CC(C)(Sc1cc(C(C)(C)C)c(O)c(C(C)(C)C)c1)Sc1cc(C(C)(C)C)c(O)c(C(C)(C)C)c1` [PROBUCOL]: the Decrease in the assay on Rattus norvegicus [4] stood at 18%; with Rattus norvegicus [5], 18%; in the assay on Rattus norvegicus [6], 11%.
`CN1CCOC(O)(c2ccc(-c3ccccc3)cc2)C1.Cl` (stereo unspecified): the results for the Decrease in the assay with Rattus norvegicus [4], in the assay on Rattus norvegicus [5] and in the assay with Rattus norvegicus [6] were 32%, 32% and 42%, respectively.
Turning to `CN1CC(O)(c2ccc(-c3ccccc3)cc2)OC2CCCCC21` (stereo unspecified), the Decrease is listed as 49% in the assay on Rattus norvegicus [1], 54% with Rattus norvegicus [2] and 51% with Rattus norvegicus [8].
On the same counts, the results for `OC1(c2ccc(-c3ccccc3)cc2)CN2CCCCC2CO1` (stereo unspecified) are 20%, 22% and 51%.
